EC50 data for 20 compounds are collected here from ChEMBL document CHEMBL1123471, “Dopamine receptor agonists: 3-allyl-6-chloro-2,3,4,5-tetrahydro- 1-(4-hydroxyphenyl)-1H-3-benzazepine-7,8-diol and a series of related 3-benzazepines” (J Med Chem, 1986).

Holding throughout (format): functional, organism-based
The species named for assay [1] is Oryctolagus cuniculus. Nature of the assay: Inhibition of the constrictor response to electrical stimulation in rabbit ear artery. The gist of the method:
(§1)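 Isolated perfused rabbit ear artery in Krebs-Henseleit (95% O2/5% CO2, 35 °C, pH 7.4), stabilized ≥1 h. Sympathetic nerves field-stimulated every 4 min (0.7-ms pulses, 75 V, 10-15 Hz trains of 300-500 ms). Compound superfused at increasing concentrations, 4 min each. Read-out is the rise in perfusion pressure; IC50 from least-squares curves.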

Another assay is filed under the species Rattus norvegicus. Put plainly: Concentration necessary to cause 50% increase in cAMP formation(by adenylate cyclase) relative to the maximum increase caused by the compound. The procedure, abridged: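 Rat caudate homogenate (male Charles River rats, 225-300 g), made at 0 °C in 50 mM Tris-maleate pH 7.4 with 2 mM EGTA; incubated with test compound at increasing concentrations, 2 mM MgSO4, 5 mM aminophylline, and [14C]ATP (final 0.65 mM) for 3 min at 30 °C. [14C]cAMP isolated on alumina/Dowex columns and counted; quadruplicates; least-squares dose-response curves.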

Assay [2] is filed under the species Oryctolagus cuniculus. Nature of the assay: Concentration necessary to inhibit 50% of the constrictor response to electrical stimulation in rabbit ear artery; I=Inactive. The gist of the method:
as §1

Where a name gives a salt, the structure may show the parent alone. Some results are limits rather than exact numbers.

As for `NC1CCc2cc(O)c(O)cc2C1` (stereo not given), the EC50 in the assay listed under Oryctolagus cuniculus [1] was determined as 0.017 µM.

For `NCCc1ccc(O)c(O)c1` [DOPAMINE], the EC50 in the assay listed under Oryctolagus cuniculus [1] is 0.038 µM.

Turning to `CCCN1CCc2c(cc(O)c(O)c2Cl)C(c2ccc(O)cc2)C1` (stereo not given), the figures for the EC50 in the assay filed under Rattus norvegicus and in the assay listed under Oryctolagus cuniculus [1] were 0.55 µM and 1 µM, respectively.

Regarding `C=CCN1CCc2c(cc(O)c(O)c2Cl)C(c2ccc(O)cc2)C1` (stereo not given), the EC50 in the assay filed under Rattus norvegicus was determined as 0.015 µM; in the assay filed under Oryctolagus cuniculus [1] it was 0.122 µM.

In the case of `C#CCN1CCc2c(cc(O)c(O)c2Cl)C(c2ccc(O)cc2)C1` (stereo not given), the EC50 stood at 0.64 µM in the assay listed under Rattus norvegicus and 2.7 µM in the assay filed under Oryctolagus cuniculus [1].

In turn, `C/C=C/CN1CCc2c(cc(O)c(O)c2Cl)C(c2ccc(O)cc2)C1` (stereo not given) returned an EC50 in the assay filed under Oryctolagus cuniculus [1] of 10 µM.

On to `C=CCN1CCc2c(cc(O)c(O)c2Cl)[C@@H](c2ccc(O)cc2)C1`, for which the results for the EC50 in the assay filed under Rattus norvegicus and in the assay listed under Oryctolagus cuniculus [1] were 0.009 µM and 0.084 µM, respectively.

For the compound `CCCN(CCC)CCc1ccc(O)c2c1CC(=O)N2` [SKF-89124A], in the assay filed under Oryctolagus cuniculus [1], the EC50 came to 0.002 µM.

Take `CN1CCc2cccc3c2[C@H]1Cc1ccc(O)c(O)c1-3` [APOMORPHINE]: the EC50 in the assay filed under Oryctolagus cuniculus [1] was determined as 0.044 µM.

In the case of `CCCCN(CCC)CCc1ccc(O)c(O)c1`, the EC50 in the assay listed under Oryctolagus cuniculus [1] is 0.048 µM.

As for `C=CCN1CCc2c(cc(O)c(O)c2Cl)[C@H](c2ccc(O)cc2)C1`, the EC50 is over 10 µM in the assay filed under Rattus norvegicus and 3 µM in the assay listed under Oryctolagus cuniculus [1].

On to `Oc1ccc(C2CN(CC3CC3)CCc3c2cc(O)c(O)c3Cl)cc1` (stereo not given), for which the EC50 in the assay filed under Rattus norvegicus stood at 1.1 µM; in the assay filed under Oryctolagus cuniculus [1] it was 1.7 µM.

For `CCCN(CCC)CCc1ccc(O)c(O)c1`, in the assay listed under Oryctolagus cuniculus [1], the EC50 came out at 0.06 µM.

Regarding `OCC(O)CN1CCc2c(cc(O)c(O)c2Cl)C(c2ccc(O)cc2)C1` (stereo not given), the EC50 in the assay listed under Oryctolagus cuniculus [1] was over 10 µM.

For the compound `OCCN1CCc2c(cc(O)c(O)c2Cl)C(c2ccc(O)cc2)C1` (stereo not given), the values for the EC50 in the assay filed under Rattus norvegicus and in the assay listed under Oryctolagus cuniculus [1] were 1 µM and 0.5 µM, respectively.

On to `CN1CCc2c(cc(O)c(O)c2Cl)C(c2ccc(O)cc2)C1` (stereo not given), for which the EC50 is about 10 µM in the assay listed under Rattus norvegicus and 0.09 µM in the assay filed under Oryctolagus cuniculus [1].

For the compound `Oc1ccc(C2CNCCc3c2cc(O)c(O)c3Cl)cc1` (stereo not given) [FENOLDOPAM MESYLATE], the EC50 worked out at 0.057 µM in the assay listed under Rattus norvegicus and 1 µM in the assay listed under Oryctolagus cuniculus [1].

Consider `C=CCN1CCc2c(cc(O)c(O)c2Cl)C(c2cccc(O)c2)C1` (stereo not given), for which the EC50 in the assay listed under Rattus norvegicus turned out to be 0.125 µM; in the assay listed under Oryctolagus cuniculus [1], 0.76 µM.

Take `Oc1ccc(C2CN(C/C=C/c3ccccc3)CCc3c2cc(O)c(O)c3Cl)cc1` (stereo not given): the EC50 result in the assay listed under Oryctolagus cuniculus [2] was “Not Active”.

The compound `Oc1cc2c(cc1O)CCNCC2` had an EC50 in the assay filed under Oryctolagus cuniculus [1] of 0.012 µM.
